Reference: ChEMBL document CHEMBL2157875, “Design, synthesis and in vitro evaluation of a series of α-substituted phenylpropanoic acid PPARγ agonists to further investigate the stereochemistry-activity relationship” (Bioorg Med Chem, 2012)

What was measured:
Type in all cases: cell-based
[1] = molecular target: T1, Peroxisome proliferator-activated receptor alpha (Homo sapiens, UniProt Q07869); test: Transactivation of human PPARalpha expressed in human HEK293 cells after 16 to 20 hrs by dual luciferase beta-galactosidase reporter gene assay
T1 sequence (Q07869 whole entry): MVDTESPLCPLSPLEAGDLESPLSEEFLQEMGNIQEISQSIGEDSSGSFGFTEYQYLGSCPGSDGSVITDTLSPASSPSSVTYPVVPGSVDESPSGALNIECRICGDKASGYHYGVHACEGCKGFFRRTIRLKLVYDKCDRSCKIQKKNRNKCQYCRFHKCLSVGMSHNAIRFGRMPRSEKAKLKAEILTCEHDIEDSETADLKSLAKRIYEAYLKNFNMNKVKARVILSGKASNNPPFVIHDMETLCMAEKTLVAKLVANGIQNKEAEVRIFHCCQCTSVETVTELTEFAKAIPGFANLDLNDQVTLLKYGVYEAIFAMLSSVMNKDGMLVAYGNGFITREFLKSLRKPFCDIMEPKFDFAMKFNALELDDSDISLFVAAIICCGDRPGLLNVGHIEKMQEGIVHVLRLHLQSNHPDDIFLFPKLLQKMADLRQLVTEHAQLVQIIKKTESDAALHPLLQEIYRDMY
Procedure, shortened: (§1)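 HEK293 cells were grown in DMEM with 5% FBS and antibiotic-antimycotic at 37 °C in 5% CO2. They were co-transfected by calcium phosphate with 50 ng reporter, 20 ng pCMX-β-galactosidase and 15 ng of each receptor plasmid, made up to 150 ng with pGEM carrier. Ligands were added 8 h later and cells harvested about 16–20 h after. Luciferase was normalized to β-galactosidase; means of triplicates.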

[2] = molecular target: T2, Peroxisome proliferator-activated receptor gamma (Homo sapiens, UniProt P37231); test: Transactivation of human PPARgamma expressed in human HEK293 cells after 16 to 20 hrs by dual luciferase beta-galactosidase reporter gene assay; procedure, shortened: as §1
T2 sequence (P37231 whole entry): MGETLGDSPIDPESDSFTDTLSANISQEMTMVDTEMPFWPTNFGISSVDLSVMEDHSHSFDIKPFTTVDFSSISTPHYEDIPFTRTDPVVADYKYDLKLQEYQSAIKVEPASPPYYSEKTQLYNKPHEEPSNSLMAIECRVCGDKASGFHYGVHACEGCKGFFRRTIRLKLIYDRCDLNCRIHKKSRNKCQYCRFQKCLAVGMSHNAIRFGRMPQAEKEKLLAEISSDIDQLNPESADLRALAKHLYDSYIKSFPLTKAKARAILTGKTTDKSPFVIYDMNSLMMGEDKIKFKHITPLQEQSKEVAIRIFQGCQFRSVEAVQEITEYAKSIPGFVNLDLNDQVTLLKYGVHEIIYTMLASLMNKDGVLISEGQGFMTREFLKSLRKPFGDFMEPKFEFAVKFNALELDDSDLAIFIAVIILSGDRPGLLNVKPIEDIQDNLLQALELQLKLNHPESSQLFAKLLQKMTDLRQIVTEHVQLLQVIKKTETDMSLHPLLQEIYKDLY

[3] = molecular target: T3, Peroxisome proliferator-activated receptor gamma (Homo sapiens) (UniProt P37231); test: Transactivation of human PPARgamma expressed in human HEK293 cells assessed as concentration required for maximum activity after 16 to 20 hrs by dual luciferase beta-galactosidase reporter gene assay; procedure, shortened: as §1
T3 sequence (whole entry): T2 sequence (P37231 whole entry)

HEK293 = test: Selectivity ratio of EC50 for human PPARalpha expressed in human HEK293 cells to EC50 for human PPARgamma expressed in human HEK293 cells
[4] = molecular target: PPAR delta/gamma (Homo sapiens) (UniProt P37231+Q03181); test: Selectivity ratio of EC50 for human PPARdelta expressed in human HEK293 cells to EC50 for human PPARgamma expressed in human HEK293 cells
[5] = molecular target: T4, Peroxisome proliferator-activated receptor delta (Homo sapiens, UniProt Q03181); test: Transactivation of human PPARdelta expressed in human HEK293 cells after 16 to 20 hrs by dual luciferase beta-galactosidase reporter gene assay
T4 sequence (Q03181 whole entry): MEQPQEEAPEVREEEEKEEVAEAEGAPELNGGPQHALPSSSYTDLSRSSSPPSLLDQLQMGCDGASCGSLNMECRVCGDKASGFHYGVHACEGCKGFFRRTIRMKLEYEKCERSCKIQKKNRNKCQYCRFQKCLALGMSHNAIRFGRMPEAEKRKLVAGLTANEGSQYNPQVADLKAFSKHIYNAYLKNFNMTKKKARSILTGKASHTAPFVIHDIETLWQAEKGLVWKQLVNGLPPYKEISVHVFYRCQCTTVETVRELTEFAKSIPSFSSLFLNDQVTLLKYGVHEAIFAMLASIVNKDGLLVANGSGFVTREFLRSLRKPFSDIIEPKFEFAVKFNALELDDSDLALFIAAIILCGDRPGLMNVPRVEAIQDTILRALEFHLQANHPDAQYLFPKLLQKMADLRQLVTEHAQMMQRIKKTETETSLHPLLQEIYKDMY
Procedure, shortened: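 HEK293 cells grown in DMEM with 5% FBS and antibiotic-antimycotic at 37 °C, 5% CO₂. Calcium phosphate cotransfection per well of 50 ng reporter, 20 ng pCMX-β-galactosidase, 15 ng receptor expression plasmid, pGEM carrier to 150 ng. Ligands added 8 h post-transfection, cells harvested ~16–20 h later. Luciferase normalised to β-galactosidase; means of triplicates.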

Structure (SMILES)	EC50 [1]	EC50 [2]	Activity [3]	Ratio EC50 (HEK293)	Ratio EC50 [4]	EC50 [5]
CCCOc1ccc(C[C@@H](CCc2ccccc2)C(=O)O)cc1CNC(=O)c1ccc(C23CC4CC(CC(C4)C2)C3)cc1	1.76 µM	0.034 µM	1 µM	50	50	
CCCOc1ccc(C[C@H](CC)C(=O)O)cc1CNC(=O)c1ccc(C23CC4CC(CC(C4)C2)C3)cc1						0.13 µM
CCCOc1ccc(C[C@H](CC2CCCCC2)C(=O)O)cc1CNC(=O)c1ccc(C23CC4CC(CC(C4)C2)C3)cc1		0.022 µM	1 µM	240	240	
CCCOc1ccc(C[C@H](CCc2ccccc2)C(=O)O)cc1CNC(=O)c1ccc(C23CC4CC(CC(C4)C2)C3)cc1	0.77 µM	0.0092 µM	0.05 µM	50	50	
CCCOc1ccc(C[C@@H](CC2CCCCC2)C(=O)O)cc1CNC(=O)c1ccc(C23CC4CC(CC(C4)C2)C3)cc1		0.012 µM	1 µM	240	240	
